Assay results gathered from unrelated publications.
Each line is one published result; the experiments were not run side by side.
Target: Serine/threonine-protein kinase 4 (STK4, Homo sapiens, UniProt Q13043)
One construct used (Q13043 1-487): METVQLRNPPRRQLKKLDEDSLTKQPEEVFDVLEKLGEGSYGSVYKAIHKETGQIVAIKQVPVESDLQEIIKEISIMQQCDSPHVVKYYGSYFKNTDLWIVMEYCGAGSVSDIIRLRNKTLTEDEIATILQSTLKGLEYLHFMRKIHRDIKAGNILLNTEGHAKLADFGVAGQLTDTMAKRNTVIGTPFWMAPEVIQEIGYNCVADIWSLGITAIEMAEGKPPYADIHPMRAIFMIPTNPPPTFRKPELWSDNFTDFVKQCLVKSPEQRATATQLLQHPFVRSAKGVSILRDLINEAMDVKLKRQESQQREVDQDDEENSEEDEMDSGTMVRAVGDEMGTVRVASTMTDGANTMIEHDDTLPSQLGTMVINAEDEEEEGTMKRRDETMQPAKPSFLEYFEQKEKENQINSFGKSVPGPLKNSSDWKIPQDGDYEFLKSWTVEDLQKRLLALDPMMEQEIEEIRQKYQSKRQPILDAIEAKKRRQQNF

SMILES | assay | system | conditions | endpoint | value
O=C(Nc1cnn(-c2csc(C(=O)NC3COC3)c2)c1)Nc1ccccc1Cl | enzyme activity, inhibitor | – | 5 µM | remaining activity | 99.3%
Cc1cc(NC(=O)c2cccc3cc(-c4cccc5[nH]nc(N)c45)ccc23)ccc1F | enzyme activity, inhibitor | – | 0.1 µM | activity vs control | 104%
CCCCNc1ncc2c(-c3ccc(F)cc3)nn(C[C@H]3CC[C@H](N)CC3)c2n1 | target engagement in cells, inhibitor, chemoproteomics | – | 20 mM | inhibition | 48.3%
Cc1ccc(Nc2nccc(N(C)c3ccc4c(C)n(C)nc4c3)n2)cc1S(N)(=O)=O | enzyme activity, inhibitor | – | 0.3 µM | inhibition | 1%
CC(C)c1ccc(NC(=O)c2cccs2)c(-c2nc3ccccc3[nH]c2=O)c1 | enzyme activity, inhibitor | – | 1 µM | activity vs control | 118%
CN(C)C(=O)Cn1cc(-c2nc(C3(c4ccc(-c5cnc(N)nc5)cc4)CC3)no2)cn1 | cell-free assay, competition with immobilised ligand | – | 1 µM | remaining binding | 90%
Cn1c2c(c3ccccc31)C(C#N)C(C)(C)NC2=O (stereo not drawn) | thermal stability, DSF | – | 10 µM | ΔTm | 0.2 °C
c1ccc(CNc2nc(N3CCOc4ccccc43)nc3c2CCCC3)cc1 | target engagement in cells, inhibitor, chemoproteomics | – | 20 mM | inhibition | 1.2%
CC(C)(O)[C@H]1CC[C@H](Nc2ccc3ncc(-c4cccc(C(F)(F)F)c4)n3n2)CC1 | enzyme activity, inhibitor | – | 1 µM | remaining activity | 90.8%
Cn1c2c(c3ccc(Cl)c(Cl)c31)C(C#N)C(C)(C)NC2=O (stereo not drawn) | thermal stability, DSF | – | 10 µM | ΔTm | -0.4 °C
Cc1ccc(NC(=O)c2ccc(C)c(C(F)(F)F)c2)cc1C#Cc1nn(C2CCC(O)CC2)c2ncnc(N)c12 (stereo not drawn) | cell-free assay | – | 10 µM | remaining signal | 109%
O=C(N1CCS(=O)(=O)CC1)N1C[C@H](c2ccc(OC(F)(F)F)cc2)C[C@H](c2nc(C3CC3)no2)C1 | cell-free assay, competition with immobilised ligand | – | 1 µM | remaining binding | 100%
CCN1CCN(Cc2ccc(NC(=O)c3ccc(C)c(Oc4ccnc5[nH]ccc45)c3)cc2C(F)(F)F)CC1 | target engagement in cells, inhibitor, chemoproteomics | Huh-7 | 1 µM | inhibition | -64.5%
CN1CCC2(CC1)NC(=O)c1c(c3ccc(Cl)c(Cl)c3n1C)C2C#N (racemic) | thermal stability, DSF | – | 10 µM | ΔTm | 0 °C
CS(=O)(=O)CCNCc1ccc(-c2ccc3ncnc(Nc4ccc(OCc5cccc(F)c5)c(Cl)c4)c3c2)o1 | cell-free assay | – | 0.5 µM | remaining signal | 99.4%
Cn1c2c(c3ccc(Cl)c(Cl)c31)C(C#N)C1(CCCC1)NC2=O (stereo not drawn) | thermal stability, DSF | – | 10 µM | ΔTm | 0.3 °C
CS(=O)(=O)N1CCCC(NC(=O)[C@H](CCC2CCCCC2)NC(=O)c2ccc(CNC(=O)c3cnc4ccccn34)cc2)C1 (stereo partly drawn) | cell-free assay, competition with immobilised ligand | – | 0.1 µM | remaining binding | 100%
CC/C(=N\NC(=O)NCc1cccc(O)c1)c1ccc(O)c(C)c1O | enzyme activity, inhibitor | – | 0.1 µM | inhibition | -0.7%
Cc1nccc(COC(=O)N2C[C@@H]3[C@@H](CNC(=O)c4ccc5[nH]nnc5c4)[C@@H]3C2)n1 | cell-free assay, competition with immobilised ligand | – | 1 µM | remaining binding | 100%
CNC(=O)c1cc(Oc2ccc(NC(=O)Nc3ccc(Cl)c(C(F)(F)F)c3)cc2)ccn1 | enzyme activity, inhibitor | – | 10 µM | inhibition | 3%
Cc1cnc(NC2CCOCC2)nc1-n1cnc(C(=O)NC(CN)c2cc(F)cc(Cl)c2)c1 (stereo not drawn) | enzyme activity, inhibitor, radiometric | – | 1 µM | remaining activity | 103%
Cc1cc(C)c(-n2ccn3nc(-c4cccnc4)cc23)cc1NC(=O)c1cc(C#N)cc(S(F)(F)(F)(F)F)c1 | cell-free assay, competition with immobilised ligand | – | 0.1 µM | remaining binding | 88.5%
O=C1Nc2ccc(Cl)cc2C1=Cc1cc(Cl)c(O)c(Cl)c1 | cell-free assay | – | 0.5 µM | remaining signal | 32.5%
COc1ccc2cc(OCC3(C(=O)O)CN(C(=O)c4ccc(F)cc4)C3)ccc2c1 | cell-free assay, competition with immobilised ligand | – | 1 µM | remaining binding | 100%
CCN(CC)CCNC(=O)c1c(C)[nH]c(/C=C2\C(=O)Nc3ccc(F)cc32)c1C | cell-free assay | – | 0.5 µM | remaining signal | 10.7%
CNC(=O)Nc1ccc2c(c1)CC[C@@]21OC(=O)N(CC(=O)N(Cc2ccc(F)cc2)[C@@H](C)C(F)(F)F)C1=O | cell-free assay, competition with immobilised ligand | – | 1 µM | remaining binding | 100%
COc1cc2ncnc(Nc3ccc(Oc4ccccc4)cc3C)c2cc1OC | enzyme activity, inhibitor | – | 1 µM | inhibition | 1%
CCC1(CC)NC(=O)c2c(c3ccc(Cl)c(Cl)c3n2C)C1C#N (stereo not drawn) | thermal stability, DSF | – | 10 µM | ΔTm | -0.3 °C
O=C(Nc1cccnn1)N1CC(C/C=C/c2cncc(Oc3ccc(C(F)(F)F)cn3)n2)C1 | cell-free assay, competition with immobilised ligand | – | 1 µM | remaining binding | 100%
CC(C)(C)c1nc2c(s1)c1nc(N)ncc1c1ccc(NS(=O)(=O)c3c(F)cccc3F)c(F)c12 | enzyme activity, inhibitor, radiometric | – | 1 µM | remaining activity | 86%
